Experimental data taken from ChEMBL document CHEMBL2203144, “Synthesis and evaluation of antimicrobial activity of 4H-pyrimido[2,1-b]benzothiazole, pyrazole and benzylidene derivatives of curcumin” (Eur J Med Chem, 2012).
Activity calls are given as the source filed them. No cut-off for these calls is given here.

Key:
Aspergillus flavus [1] = experiment: Antifungal activity against Aspergillus flavus after 72 hrs by broth dilution method; type: functional
In short: (§1)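 Compounds and fluconazole reference were dissolved in acetone at 120 µM/mL and serially diluted to 20–0.315 µM/mL. 10 µL compound plus 10 µL fungal culture broth added to 150 µL Sabouraud dextrose medium per well. Optical density recorded, then incubated 72 h at 28 °C. MIC95 taken from absence of turbidity. Acetone-at-same-dilution solvent control.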

Bacillus cereus = experiment: Antibacterial activity against Bacillus cereus MTCC 7350 after 24 hrs by broth microdilution method; type: functional
In short: (§2)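 Microwell broth dilution in brain heart infusion broth (nutrient broth adjusted to pH 7.0). Inoculum from 16 h cultures, adjusted to 0.5 McFarland (1.5 × 10⁸ CFU/mL). 10 µL compound (serial dilutions 20 down to 0.625 or 0.312 µM/mL) plus 10 µL culture added to 150 µL broth. Incubated 24 h at 37 °C. MIC95 is the lowest concentration with no turbidity. Ciprofloxacin reference; inoculum and broth controls.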

Aspergillus fumigatus [2] = experiment: Antifungal activity against Aspergillus fumigatus after 72 hrs by broth dilution method; type: functional; in short: as §1
Aspergillus niger [3] = experiment: Antifungal activity against Aspergillus niger after 72 hrs by broth dilution method; type: functional; in short: as §1
Aspergillus flavus [4] = experiment: Antifungal activity against Aspergillus flavus after 72 hrs by agar disk diffusion method; type: functional
In short: (§3)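 Sterile filter-paper discs dipped in the acetone dilutions of compound (20–0.315 µM/mL), then dried to remove acetone. Sabouraud dextrose agar plates spread with 1 mL fungal culture. Discs placed aseptically; one drug-free disc served as growth control; fluconazole reference. Plates incubated upright 72 h at 28 °C. Zone of inhibition measured in mm with a scale.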

Salmonella typhi = experiment: Antibacterial activity against Salmonella typhi ATCC 15499 after 24 hrs by broth microdilution method; type: functional, Salmonella enterica subsp. enterica serovar Typhi
In short: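 Broth microdilution in brain heart infusion broth in microwells. Inoculum was prepared from 16 h cultures adjusted to the 0.5 McFarland standard (1.5 × 10⁸ CFU/mL). Compounds were serially diluted from 20 down to 0.625 µM/mL and added to the broth, followed by the bacterial culture. Plates were incubated 24 h at 37 °C, with optical density read. MIC95 was the lowest concentration giving no turbidity. Inoculum and broth controls were included.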

Pseudomonas aeruginosa = experiment: Antibacterial activity against Pseudomonas aeruginosa ATCC 23564 after 24 hrs by broth microdilution method; type: functional; in short: as §2
Escherichia coli = experiment: Antibacterial activity against Escherichia coli ATCC 35218 after 24 hrs by broth microdilution method; type: functional; in short: as §2
Providencia rettgeri = experiment: Antibacterial activity against Providencia rettgeri DRDE after 24 hrs by broth microdilution method; type: functional; in short: as §2
[5] = Cytotoxicity against human L123 cells after 48 hrs by MTT assay; type: cell-based
In short: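 MTT assay. 2×10³ cells per well in MEM + 10% FBS, attached 24 h, then treated at 5, 10, 20, 50 and 100 µM/mL for 48 h; controls received medium with 0.2% DMSO. Duplicate treatments. Cells PBS-washed, given MTT (stock 1 mg/mL) for 4 h at 37 °C. Formazan dissolved in DMSO, read at 590 nm. IC50 is the concentration reducing viability by 50%.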

Staphylococcus aureus = experiment: Antibacterial activity against Staphylococcus aureus ATCC 11632 after 24 hrs by broth microdilution method; type: functional; in short: as §2
Aspergillus fumigatus [6] = experiment: Antifungal activity against Aspergillus fumigatus after 72 hrs by agar disk diffusion method; type: functional; in short: as §3
Aspergillus niger [7] = experiment: Antifungal activity against Aspergillus niger after 72 hrs by agar disk diffusion method; type: functional; in short: as §3
[8] = Salmonella enterica subsp. enterica serovar Typhi

Row | Structure (SMILES) | MIC95 (Aspergillus flavus [1]) | MIC95 (Bacillus cereus) | MIC95 (Aspergillus fumigatus [2]) | MIC95 (Aspergillus niger [3]) | inhibition zone (IZ) (Aspergillus flavus [4]) | MIC95 (Salmonella typhi) [uM/ml] | MIC95 (Pseudomonas aeruginosa) | MIC95 (Escherichia coli) | MIC95 (Providencia rettgeri) | IC50 [5] [uM/ml] | MIC95 (Staphylococcus aureus) | inhibition zone (IZ) (Aspergillus fumigatus [6]) | inhibition zone (IZ) (Aspergillus niger [7]) | MIC95 (Salmonella typhi; [8])
1 | COc1cc(/C=C/c2cc(/C=C/c3ccc(O)c(OC)c3)n(C(=O)c3ccncc3)n2)ccc1O | 2.5 uM/ml | inactive | inactive | 2.5 uM/ml | 22 mm | 5 | 1.25 uM/ml | 2.5 uM/ml | inactive | > 100 | 1.25 uM/ml | inactive | 18 mm | –
2 | COc1cc(/C=C/C(=O)C2=C(/C=C/c3ccc(O)c(OC)c3)N=C3Sc4ccccc4N3C2c2ccccc2)ccc1O (stereo not drawn) | inactive | 5 uM/ml | inactive | inactive | inactive | 20 | 10 uM/ml | inactive | 20 uM/ml | > 100 | 20 uM/ml | inactive | inactive | –
3 | COc1cc(/C=C/c2cc(/C=C/c3ccc(O)c(OC)c3)n(C(N)=S)n2)ccc1O | 1.25 uM/ml | 0.625 uM/ml | 2.5 uM/ml | 2.5 uM/ml | 20 mm | 2.5 | 2.5 uM/ml | inactive | 1.25 uM/ml | – | 1.25 uM/ml | 25 mm | 22 mm | –
4 | COc1cc(/C=C/C(=O)C2=C(/C=C/c3ccc(O)c(OC)c3)N=C3Sc4ccccc4N3C2c2c(Cl)cccc2Cl)ccc1O (stereo not drawn) | inactive | 5 uM/ml | inactive | inactive | inactive | – | 20 uM/ml | 20 uM/ml | 10 uM/ml | > 100 | inactive | inactive | inactive | inactive
5 | COc1cc(/C=C/C(=O)C(=Cc2ccccc2)C(=O)/C=C/c2ccc(O)c(OC)c2)ccc1O | inactive | 0.625 uM/ml | 2.5 uM/ml | inactive | inactive | 2.5 | inactive | 1.25 uM/ml | 0.625 uM/ml | – | 1.25 uM/ml | 15 mm | inactive | –
6 | COc1cc(/C=C/C(=O)C2=C(/C=C/c3ccc(O)c(OC)c3)N=C3Sc4ccccc4N3C2c2ccc(O)cc2)ccc1O (stereo not drawn) | inactive | 2.5 uM/ml | 5 uM/ml | inactive | inactive | 20 | 10 uM/ml | 5 uM/ml | inactive | – | 1.25 uM/ml | 12 mm | inactive | –
7 | COc1cc(/C=C/c2cc(/C=C/c3ccc(O)c(OC)c3)n(C(N)=O)n2)ccc1O | inactive | inactive | 1.25 uM/ml | 5 uM/ml | inactive | – | 5 uM/ml | 2.5 uM/ml | 2.5 uM/ml | – | inactive | 20 mm | 15 mm | inactive
8 | O=C(O)c1cn(C2CC2)c2cc(N3CCNCC3)c(F)cc2c1=O [CIPROFLOXACIN] | – | 0.625 uM/ml | – | – | – | 2.5 | 1.25 uM/ml | 1.25 uM/ml | 1.25 uM/ml | – | 1.25 uM/ml | – | – | –
